The test system of data set [1] is Escherichia coli. Description: Antibacterial activity against multi-drug resistant Escherichia coli NMI 3548/14 assessed as reduction in microbial growth incubated for 20 hrs. Type of data set: functional. Particulars: NMI 3548/14, 20 h. The procedure, abridged:
(§1)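 Broth microdilution MIC (modified Hancock protocol) in non-binding polystyrene plates. Inoculum ~2 × 10^5 CFU/mL in Mueller-Hinton broth with Mg²⁺ and Ca²⁺ at 4 mg/L each. Compounds dissolved in water, diluted in 0.01% acetic acid/0.2% BSA (final), added as 10× stocks. Covered plates incubated 20 h at 35 °C (± 2 °C) with 220 rpm circular shaking before MIC read.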

For data set [2], the system named is Escherichia coli. The data set is described as follows: Antibacterial activity against multi-drug resistant Escherichia coli NMI 3898/15 assessed as reduction in microbial growth incubated for 20 hrs. To be noted: NMI 3898/15, 20 h. Type of data set: functional. The procedure, abridged: as §1
For data set [3], the system named is Klebsiella pneumoniae. Description: Antibacterial activity against multi-drug resistant Klebsiella pneumoniae NMI 3081/09 assessed as reduction in microbial growth incubated for 20 hrs. To be noted: NMI 3081/09, 20 h. Type of data set: functional. The method, boiled down:
as §1

For data set [4], the system named is Klebsiella pneumoniae. The data set is described as follows: Antibacterial activity against multi-drug resistant Klebsiella pneumoniae NMI 2697/14 assessed as reduction in microbial growth incubated for 20 hrs. Particulars: NMI 2697/14, 20 h. Format: functional. The procedure, abridged:
as §1

Data set [5] concerns Pseudomonas aeruginosa. The data set is described as follows: Antibacterial activity against Pseudomonas aeruginosa PAO1 assessed as reduction in microbial growth incubated for 20 hrs. Type of data set: functional. Particulars: PAO1, 20 h. The method, boiled down:
(§2)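 Broth microdilution MIC after a modified Hancock protocol for cationic peptides, in non-binding polystyrene plates. Inoculum ~2 × 10^5 CFU/mL in Mueller-Hinton broth with Mg²⁺ and Ca²⁺ at 4 mg/L each. Compounds dissolved in water, diluted in 0.01% acetic acid, 0.2% BSA (final), added as 10× aliquots. Covered plates incubated 20 h at 35 °C (± 2 °C) with shaking at 220 rpm. MIC read as lowest inhibiting concentration.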

Data set [6] has as its system Escherichia coli. The data set is described as follows: Antibacterial activity against Escherichia coli lacking a functional SbmA assessed as reduction in microbial growth incubated for 20 hrs. The method, boiled down: as §2
The nature of data set [7]: Hemolytic activity against RBC (unknown origin) at 100 uM. Type of data set: ADME, cell-based, Erythrocyte. To be noted: red blood cells (erythrocytes); read-out: Activity.
Data set [8] concerns Staphylococcus aureus. The data set is described as follows: Antibacterial activity against Staphylococcus aureus ATCC 29213 assessed as reduction in microbial growth incubated for 20 hrs. Particulars: ATCC 29213, 20 h. Format: functional. The procedure, abridged: as §2
Data set [9] concerns Acinetobacter baumannii. The data set is described as follows: Antibacterial activity against Acinetobacter baumannii ATCC 19606 assessed as reduction in microbial growth incubated for 20 hrs. Particulars: ATCC 19606 = CIP 70.34 = JCM 6841, 20 h. Type of data set: functional. The procedure, abridged:
as §2

The test system of data set [10] is Escherichia coli. Description: Antibacterial activity against Escherichia coli ATCC 25922 assessed as reduction in microbial growth incubated for 20 hrs. Format: functional. Particulars: ATCC 25922, 20 h. The method, boiled down:
as §1

Data set [11] has as its system Klebsiella pneumoniae. The data set is described as follows: Antibacterial activity against Klebsiella pneumoniae ATCC 13883 assessed as reduction in microbial growth incubated for 20 hrs. Format: functional. Particulars: ATCC 13883, 20 h. The method, boiled down: as §2

Molecules are shown by their SMILES. Numbered stars: 1 amine (or outer) side, 2 acyl side, 3 side chain; on linkers, the order of the positions; unused ones are H or OH. Bridge positions count the residues as written; N and C are the ends. Square brackets hold non-standard residues; d marks the D form. Peptide text beside a SMILES is read from it. I, II: the chains in the order shown. * marks the point of attachment. X3 = CC[C@H](C)[C@@H](C(=O)*)N(C(=O)[C@H](CCCNC(=N)N)NC(=O)CCCCCNC(=O)[C@@H](N)CCCNC(=N)N)C(=O)[C@H](CCCNC(=N)N)NC(=O)CCCCCNC(=O)[C@@H](N)CCCNC(=N)N; Succinimide(1-C2H4CO,3-yl) = O=C1CC([*:1])C(=O)N1CCC(=O)[*:2]; X2 = O=C(OCCOCCN[*:1])[*:2] Bounds are passed on as bounds.

In the case of `CC(C)(O/N=C(\C(=O)N[C@@H]1C(=O)N2C(C(=O)[O-])=C(C[n+]3ccccc3)CS[C@H]12)c1csc(N)n1)C(=O)O` [CEFTAZIDIME], the MIC – broadly, the lowest concentration found to suppress growth – in data set [1] is 2 µg/mL; in data set [2] it was 64 µg/mL; in data set [3], 64 µg/mL; in data set [4] it was greater than 32 µg/mL.

With `CC[C@H](C)[C@H](NC(=O)[C@H](CCCCN)NC(=O)[C@H]([C@@H](C)CC)N(C(=O)[C@H](CCCNC(=N)N)NC(=O)CCCCCNC(=O)[C@@H](N)CCCNC(=N)N)C(=O)[C@H](CCCNC(=N)N)NC(=O)CCCCCNC(=O)[C@@H](N)CCCNC(=N)N)C(=O)N[C@@H](CC(C)C)C(=O)N[C@@H](Cc1ccccc1)C(=O)N[C@@H](CCC(N)=O)C(=O)N[C@@H](CC(N)=O)C(=O)N[C@@H](CCCNC(=N)N)C(=O)N[C@@H](CCCNC(=N)N)C(=O)N[C@@H](CCSC)C(=O)N[C@@H](CCCCN)C(=O)N[C@@H](Cc1c[nH]c2ccccc12)C(=O)N[C@@H](CCCCN)C(=O)N[C@@H](CCCCN)C(=O)N[C@@H](CSC1CC(=O)N(CCC(=O)NCCOCCOC(=O)N[C@@H](CS)C(=O)N[C@H](C(=O)N[C@@H](CS)C(=O)N[C@H](C(=O)N[C@H](C(=O)N[C@@H](C)C(=O)N[C@@H](CS)C(=O)N[C@@H](C)C(=O)N[C@@H](CS)C(=O)N[C@H](C(N)=O)[C@@H](C)O)[C@@H](C)O)[C@@H](C)O)[C@@H](C)O)C1=O)C(N)=O` (some centres not stated) (I: X3-KILFQNRRMKWKKC-NH2 / II: [X2]CTCTTACACT-NH2; linker I:14-II:N via Succinimide(1-C2H4CO,3-yl)), the MIC is 32 µg/mL in [5]; 32 µg/mL in [6]; 4 to 8 µg/mL in data set [1]; 16 µg/mL in [2]; greater than 64 µg/mL in data set [8]; 8 to 16 µg/mL in [3]. Besides, the MIC in data set [9] is 16 µg/mL; in data set [10] it was 32 µg/mL; in [11], 64 µg/mL; in data set [4], 16 to 32 µg/mL. Moreover, the hemolysis at 100 µM in data set [7] is less than 1%.

For the compound `CC1(C)S[C@@H]2[C@H](NC(=O)[C@H](N)c3ccccc3)C(=O)N2[C@H]1C(=O)O` [AMPICILLIN], the MIC in [1] is greater than 128 µg/mL; in data set [2], greater than 256 µg/mL; in [3], greater than 256 µg/mL; in [4] it was greater than 128 µg/mL.

In the case of `CC[C@@H](C)[C@@H](NC(=O)[C@@H](CCCCN)NC(=O)[C@@H]([C@H](C)CC)N(C(=O)[C@@H](CCCNC(=N)N)NC(=O)CCCCCNC(=O)[C@H](N)CCCNC(=N)N)C(=O)[C@@H](CCCNC(=N)N)NC(=O)CCCCCNC(=O)[C@H](N)CCCNC(=N)N)C(=O)N[C@H](CC(C)C)C(=O)N[C@H](Cc1ccccc1)C(=O)N[C@H](CCC(N)=O)C(=O)N[C@H](CC(N)=O)C(=O)N[C@H](CCCNC(=N)N)C(=O)N[C@H](CCCNC(=N)N)C(=O)N[C@H](CCSC)C(=O)N[C@H](CCCCN)C(=O)N[C@H](Cc1c[nH]c2ccccc12)C(=O)N[C@H](CCCCN)C(=O)N[C@H](CCCCN)C(=O)N[C@H](CSC1CC(=O)N(CCC(=O)NCCOCCOC(=O)N[C@H](CS)C(=O)N[C@@H](C(=O)N[C@H](CS)C(=O)N[C@H](C)C(=O)N[C@@H](C(=O)N[C@H](C)C(=O)N[C@H](CS)C(=O)N[C@@H](C(=O)N[C@H](CS)C(=O)N[C@@H](C(N)=O)[C@H](C)O)[C@H](C)O)[C@H](C)O)[C@H](C)O)C1=O)C(N)=O` (some centres not stated), the MIC was determined as 8 µg/mL in data set [5]; 8 µg/mL in data set [6]; 8 µg/mL in data set [1]; 8 µg/mL in data set [2]; 32 µg/mL in data set [8]; 16 µg/mL in data set [3]. For the same compound, the MIC in data set [9] came to 4 µg/mL; in data set [10] it was 8 µg/mL; in [11] it was 16 µg/mL; in [4], 64 µg/mL. The hemolysis at 100 µM in data set [7] was found to be 1.6%.

As for `C[C@@H](O)[C@H]1C(=O)N2C(C(=O)O)=C(SCCNC=N)C[C@H]12` [IMIPENEM ANHYDROUS], the minimum inhibitory concentration (MIC) in [1] was found to be 2 µg/mL; in data set [2], 0.5 µg/mL; in data set [3] it was 32 µg/mL; in data set [4], 4 µg/mL.

Turning to `CC[C@@H](C)[C@@H](NC(=O)[C@H]1CCCN1C(=O)[C@@H](CCCNC(=N)N)NC(=O)[C@H]1CCCN1C(=O)[C@@H](Cc1cnc[nH]1)NC(=O)[C@@H](CO)NC(=O)[C@H](NC(=O)[C@H]1CCCN1C(=O)[C@@H](CCCNC(=N)N)NC(=O)[C@H]1CCCN1C(=O)[C@@H](CO)NC(=O)[C@@H](Cc1ccc(O)cc1)NC(=O)[C@H]1CCCN1C(=O)[C@@H](CCCNC(=N)N)NC(=O)[C@H]1CCCN1C(=O)[C@@H](CCCNC(=N)N)NC(=O)CCCCCNC(=O)[C@H](N)CCCNC(=N)N)[C@H](C)O)C(=O)N[C@H](CCCNC(=N)N)C(=O)N[C@@H](C(N)=O)C(C)C`, the MIC in data set [5], in [6], in [1], in [2], in data set [8] and in data set [3] was greater than 64 µg/mL throughout. The MIC in data set [9], in data set [10], in data set [11] and in data set [4] was greater than 64 µg/mL throughout. Further, in [7], the hemolysis at 100 µM is less than 1%.

Regarding `CO/N=C(\C(=O)N[C@@H]1C(=O)N2C(C(=O)[O-])=C(C[N+]3(C)CCCC3)CS[C@H]12)c1csc(N)n1`, the MIC in [1] is 2 µg/mL; in data set [3], greater than 256 µg/mL; in data set [4] it was 16 µg/mL.

Regarding `CN(C)c1cc(NC(=O)CNC(C)(C)C)c(O)c2c1C[C@H]1C[C@H]3[C@H](N(C)C)C(O)=C(C(N)=O)C(=O)[C@@]3(O)C(O)=C1C2=O` [TIGECYCLINE], the MIC in data set [1] came out at 16 µg/mL; in data set [2], 0.5 µg/mL; in [3], 2 µg/mL; in data set [4] it was 0.5 µg/mL.

(Values after ChEMBL document CHEMBL4390654, “Microwave-assisted solid-phase synthesis of antisense acpP peptide nucleic acid-peptide conjugates active against colistin- and tigecycline-resistant E. coli and K. pneumoniae” (Eur J Med Chem, 2019).)
